In ChEMBL document CHEMBL3227929, “Synthesis and evaluation for diuretic activity of 1-substituted 6-chloro-5-sulfamylindolines” (1979) one finds Ratio data, which are given here for 11 molecules.

Assay type in all cases: functional
The subject of assay [1] is Rattus norvegicus. Description: Diuretic activity in Wistar rat assessed as volume of excreted urine at 50 mg/kg, po measured after 0 to 5 hrs relative to urea-treated control. Summed up:
(§1)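 Female Wistar rats (150-200 g), groups of six, fasted 16 h, dosed orally at 50 mg/kg in 1% saline (15 mL/kg). Housed singly in metabolic cages with water ad libitum. Urine collected 0-5 h and 5-24 h. Na+ and K+ measured by flame photometry as mean mequiv, volume as mean mL. Each expressed as a ratio to a urea group (1000 mg/kg) run alongside vehicle control.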

Assay [2] concerns Rattus norvegicus. Put plainly: Diuretic activity in Wistar rat assessed as sodium level in excreted urine at 50 mg/kg, po measured after 5 to 24 hrs by flame photometric analysis relative to urea-treated control. Summed up:
as §1

Assay [3] concerns Rattus norvegicus. Description: Diuretic activity in Wistar rat assessed as potassium level in excreted urine at 50 mg/kg, po measured after 5 to 24 hrs by flame photometric analysis relative to urea-treated control. Summed up:
as §1

Assay [4] concerns Rattus norvegicus. Description: Diuretic activity in Wistar rat assessed as volume of excreted urine at 50 mg/kg, po measured after 5 to 24 hrs relative to urea-treated control. Summed up:
as §1

For assay [5], the system named is Rattus norvegicus. Description: Diuretic activity in Wistar rat assessed as potassium level in excreted urine at 50 mg/kg, po measured after 0 to 5 hrs by flame photometric analysis relative to urea-treated control. Summed up: as §1
In assay [6] the test system is Rattus norvegicus. Put plainly: Diuretic activity in Wistar rat assessed as sodium level in excreted urine at 50 mg/kg, po measured after 0 to 5 hrs by flame photometric analysis relative to urea-treated control. The method in brief:
as §1

As for `NS(=O)(=O)c1cc2c(cc1Cl)N(C(=O)c1ccco1)CC2`, the Ratio in the assay with Rattus norvegicus [1] is 0.31; in the assay with Rattus norvegicus [2], 1.2; with Rattus norvegicus [3], 1.23; with Rattus norvegicus [4], 0.87; in the assay on Rattus norvegicus [5] it was 0.38; in the assay with Rattus norvegicus [6] it was 0.46.
Consider `NS(=O)(=O)c1cc(C(=O)NN2CCc3cc(S(N)(=O)=O)c(Cl)cc32)ccc1Cl`, for which the Ratio in the assay with Rattus norvegicus [1] amounted to 0.99; in the assay on Rattus norvegicus [2], 1.24; with Rattus norvegicus [3], 1.18; in the assay with Rattus norvegicus [4] it was 1.26; with Rattus norvegicus [5] it was 1.09; with Rattus norvegicus [6] it was 1.47.
`NS(=O)(=O)c1cc2c(cc1Cl)N(C(=O)c1ccccc1)CC2`: the Ratio in the assay with Rattus norvegicus [1] is reported as 0.83; in the assay on Rattus norvegicus [2], 1.08; in the assay with Rattus norvegicus [3], 1.1; with Rattus norvegicus [4], 0.85; in the assay on Rattus norvegicus [5], 0.41; in the assay on Rattus norvegicus [6], 0.79.
`CCCCN1CCc2cc(S(N)(=O)=O)c(Cl)cc21`: the Ratio with Rattus norvegicus [1] amounted to 0.7; with Rattus norvegicus [2], 1.15; in the assay on Rattus norvegicus [3] it was 1.06; in the assay on Rattus norvegicus [4], 0.9; with Rattus norvegicus [5] it was 0.78; in the assay on Rattus norvegicus [6], 0.98.
Take `NS(=O)(=O)c1cc2c(cc1Cl)N(Cc1ccccc1)CC2`: the Ratio is given as 0.77 in the assay on Rattus norvegicus [1]; 1.3 with Rattus norvegicus [2]; 1.2 with Rattus norvegicus [3]; 1.8 in the assay on Rattus norvegicus [4]; 0.73 in the assay with Rattus norvegicus [5]; 1 with Rattus norvegicus [6].
As for `NS(=O)(=O)c1cc2c(cc1Cl)N(Cc1ccco1)CC2`, the Ratio stood at 0.15 in the assay with Rattus norvegicus [1]; 1.09 in the assay on Rattus norvegicus [2]; 1.29 in the assay on Rattus norvegicus [3]; 1 in the assay with Rattus norvegicus [4]; 0.24 in the assay on Rattus norvegicus [5]; 0.29 in the assay with Rattus norvegicus [6].
Consider `CC(=O)N1CCc2cc(S(N)(=O)=O)c(Cl)cc21`, for which the Ratio is recorded as 0.53 in the assay with Rattus norvegicus [1]; 1.09 in the assay with Rattus norvegicus [2]; 1.1 with Rattus norvegicus [3]; 0.72 in the assay with Rattus norvegicus [4]; 0.53 in the assay on Rattus norvegicus [5]; 0.63 with Rattus norvegicus [6].
For `Cl.NS(=O)(=O)c1cc2c(cc1Cl)NCC2`, the Ratio came to 0.62 with Rattus norvegicus [1]; 1.02 in the assay on Rattus norvegicus [2]; 0.83 with Rattus norvegicus [3]; 0.94 with Rattus norvegicus [4]; 0.76 with Rattus norvegicus [5]; 0.95 in the assay on Rattus norvegicus [6].
Consider `NS(=O)(=O)c1cc2c(cc1Cl)N=CNS2(=O)=O` [CHLOROTHIAZIDE], for which the Ratio with Rattus norvegicus [1] is 1.3; in the assay on Rattus norvegicus [2], 1.1; in the assay on Rattus norvegicus [3], 1; in the assay with Rattus norvegicus [4], 1; with Rattus norvegicus [5] it was 1.5; in the assay with Rattus norvegicus [6], 1.9.
As for `NS(=O)(=O)c1cc(C(=O)O)c(NCc2ccco2)cc1Cl` [FUROSEMIDE], the Ratio stood at 2.75 with Rattus norvegicus [1]; 0.96 in the assay with Rattus norvegicus [2]; 1.31 in the assay on Rattus norvegicus [3]; 1.08 in the assay on Rattus norvegicus [4]; 1.12 with Rattus norvegicus [5]; 9.63 with Rattus norvegicus [6].
As to `CCCC(=O)N1CCc2cc(S(N)(=O)=O)c(Cl)cc21`, the Ratio was determined as 0.54 in the assay with Rattus norvegicus [1]; 1.3 with Rattus norvegicus [2]; 1.17 in the assay with Rattus norvegicus [3]; 0.96 with Rattus norvegicus [4]; 0.53 with Rattus norvegicus [5]; 1.04 in the assay with Rattus norvegicus [6].
